In ChEMBL document CHEMBL1781961, “Synthesis and in vitro antibacterial activity of 7-(3-alkoxyimino-4-amino-4-methylpiperidin-1-yl) fluoroquinolone derivatives” (Eur J Med Chem, 2011):
Converted amounts (≈) assume the structure as drawn.

Assays:
Staphylococcus aureus [1] = assay: Antibacterial activity against 10^4 CFU Staphylococcus aureus ATCC 25923 after 18 hrs by CLSI agar dilution method; format: functional; settings: ATCC 25923, 18 h
Pseudomonas aeruginosa [2] = assay: Antibacterial activity against 10^4 CFU Pseudomonas aeruginosa 09-32 after 18 hrs by CLSI agar dilution method; format: functional; settings: 09-32, 18 h
Pseudomonas aeruginosa [3] = assay: Antibacterial activity against 10^4 CFU Pseudomonas aeruginosa ATCC 27853 after 18 hrs by CLSI agar dilution method; format: functional; settings: ATCC 27853, 18 h
Enterococcus faecalis [4] = assay: Ratio of levofloxacin MIC to compound MIC for Enterococcus faecalis; format: functional
Summary of the method: (§1)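 MICs were measured by agar dilution on plates carrying serial twofold dilutions from […] down to 0.03. Plates were inoculated with 10⁴ cfu and incubated at 35 °C for 18 h. MIC was taken as the lowest concentration giving no visible growth. The ratio is the reference quinolone MIC divided by the test compound MIC for the same strain.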

Enterococcus faecium [5] = assay: Antibacterial activity against 10^4 CFU Enterococcus faecium 06-7 after 18 hrs by CLSI agar dilution method; format: functional; settings: 06-7, 18 h
Enterococcus faecalis [6] = assay: Antibacterial activity against 10^4 CFU Enterococcus faecalis 08-12 after 18 hrs by CLSI agar dilution method; format: functional; settings: 08-12, 18 h
[7] = system: Staphylococcus epidermidis; assay: Ratio of levofloxacin MIC to compound MIC for methicillin-sensitive Staphylococcus epidermidis 09-6; format: functional; summary of the method: as §1
[8] = Cytotoxicity against MDCK cells after 48 hrs by CPE assay; format: cell-based, Canis lupus familiaris; settings: dog
Summary of the method: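 MDCK cells kept in Minimum Essential Medium with Earle's salt plus 10% fetal bovine serum at 37 °C, 5% CO₂. […] Medium then replaced by assay medium with or without compound. After 48 h exposure, viability read by CPE assay. CC₅₀ calculated by Reed–Muench analysis.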

[9] = system: Staphylococcus epidermidis; assay: Antibacterial activity against 10^4 CFU methicillin-sensitive Staphylococcus epidermidis 09-6 after 18 hrs by CLSI agar dilution method; format: functional; settings: 09-6, 18 h
Enterococcus faecium [10] = assay: Antibacterial activity against 10^4 CFU Enterococcus faecium 08-2 after 18 hrs by CLSI agar dilution method; format: functional; settings: 08-2, 18 h
[11] = system: Staphylococcus epidermidis; assay: Antibacterial activity against 10^4 CFU methicillin-resistant Staphylococcus epidermidis 09-2 after 18 hrs by CLSI agar dilution method; format: functional; settings: 09-2, 18 h
Escherichia coli [12] = assay: Antibacterial activity against 10^4 CFU Escherichia coli ATCC 25922 after 18 hrs by CLSI agar dilution method; format: functional; settings: ATCC 25922, 18 h
Enterococcus faecalis [13] = assay: Antibacterial activity against 10^4 CFU Enterococcus faecalis 08-10 after 18 hrs by CLSI agar dilution method; format: functional; settings: 08-10, 18 h
Staphylococcus aureus [14] = assay: Antibacterial activity against 10^4 CFU methicillin-resistant Staphylococcus aureus 08-1 after 18 hrs by CLSI agar dilution method; format: functional; settings: 08-1, 18 h
Escherichia coli [15] = assay: Antibacterial activity against 10^4 CFU Escherichia coli 08-21 after 18 hrs by CLSI agar dilution method; format: functional; settings: 08-21, 18 h
Enterococcus faecalis [16] = assay: Ratio of gemifloxacin MIC to compound MIC for Enterococcus faecalis; format: functional; summary of the method: as §1
Klebsiella pneumoniae [17] = assay: Antibacterial activity against 10^4 CFU Klebsiella pneumoniae 09-23 after 18 hrs by CLSI agar dilution method; format: functional; settings: 09-23, 18 h
Streptococcus pneumoniae [18] = assay: Ratio of levofloxacin MIC to compound MIC for Streptococcus pneumoniae 08-4; format: functional; summary of the method: as §1
Klebsiella pneumoniae [19] = assay: Antibacterial activity against 10^4 CFU Klebsiella pneumoniae 09-22 after 18 hrs by CLSI agar dilution method; format: functional; settings: 09-22, 18 h
Staphylococcus aureus [20] = assay: Antibacterial activity against 10^4 CFU methicillin-sensitive Staphylococcus aureus 08-1 after 18 hrs by CLSI agar dilution method; format: functional; settings: 08-1, 18 h
Streptococcus pneumoniae [21] = assay: Antibacterial activity against 10^4 CFU Streptococcus pneumoniae 08-4 after 18 hrs by CLSI agar dilution method; format: functional; settings: 08-4, 18 h
Enterococcus faecalis [22] = assay: Ratio of gatifloxacin MIC to compound MIC for Enterococcus faecalis; format: functional; summary of the method: as §1

CO/N=C1\CN(c2c(F)cc3c(=O)c(C(=O)O)cn(C4CC4)c3c2OC)CCC1(C)N (configuration not stated)
MIC (Staphylococcus aureus [1]): 0.125 µg/mL (≈ 0.289 µM) | MIC (Pseudomonas aeruginosa [2]): 8 µg/mL (≈ 18.5 µM) | MIC (Pseudomonas aeruginosa [3]): 16 µg/mL (≈ 37 µM) | Ratio (Enterococcus faecalis [4]): 4 | MIC (Enterococcus faecium [5]): > 128 µg/mL | MIC (Enterococcus faecalis [6]): 1 µg/mL (≈ 2.31 µM) | Ratio [7]: 16 | CC50 at 48 h [8]: 729 µM | MIC [9]: 0.25 µg/mL (≈ 0.578 µM) | MIC (Enterococcus faecium [10]): > 128 µg/mL | MIC [11]: 0.25 µg/mL (≈ 0.578 µM) | MIC (Escherichia coli [12]): > 128 µg/mL | MIC (Enterococcus faecalis [13]): 1 µg/mL (≈ 2.31 µM) | MIC (Staphylococcus aureus [14]): 0.25 µg/mL (≈ 0.578 µM) | MIC (Escherichia coli [15]): > 128 µg/mL | Ratio (Enterococcus faecalis [16]): 4 | MIC (Klebsiella pneumoniae [17]): > 128 µg/mL | Ratio (Streptococcus pneumoniae [18]): 4 | MIC (Klebsiella pneumoniae [19]): > 128 µg/mL | MIC (Staphylococcus aureus [20]): 0.25 µg/mL (≈ 0.578 µM) | MIC (Streptococcus pneumoniae [21]): 0.5 µg/mL (≈ 1.16 µM) | Ratio (Enterococcus faecalis [22]): 4
